Experimental findings from ChEMBL document CHEMBL1938234, “Cytotoxic and antimalarial azaphilones from Chaetomium longirostre” (J Nat Prod, 2011) are described below.

One test relates to Plasmodium falciparum. Briefly: Antimalarial activity against multidrug-resistant Plasmodium falciparum K1 assessed as inhibition of [3H]-hypoxanthine incorporation. It counts as functional, organism-based. A digest of the protocol:
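In vitro culture of the K1 multidrug-resistant P. falciparum strain followed the Trager–Jensen method. Activity was scored by the Desjardins microculture radioisotope technique, reading [3H]-hypoxanthine uptake by the parasites. IC50 was taken as the concentration giving 50% reduction in parasite growth. Dihydroartemisinin served as the reference standard.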

A further test relates to KB. Briefly: Cytotoxicity against human KB cells by SRB assay. The test is classed as functional, cell-based.
The next test deals with MCF7. The test can be described thus: Cytotoxicity against human MCF7 cells by SRB assay. The test is classed as functional, cell-based.
For the next test, the system named is NCI-H187. Briefly: Cytotoxicity against human NCI-H187 cells by SRB assay. It counts as functional, cell-based.
The mark [1] stands for this setting: Plasmodium falciparum, K1, read-out: IC50.
Setting [2] is: Homo sapiens, MCF7, read-out: IC50.
The mark [3] stands for this setting: Homo sapiens, NCI-H187, read-out: IC50.

Consider `C[C@H]1[C@@H](O)O[C@@H]2O[C@@]3(C)CC[C@H]4[C@H](C)CC[C@@H]1[C@@]24OO3` [ARTENIMOL], for which the IC50 in the test with Plasmodium falciparum (setting [1]) turned out to be 4 nM.
`COc1cccc2c1C(=O)c1c(O)c3c(c(O)c1C2=O)C[C@@](O)(C(=O)CO)C[C@@H]3O[C@H]1C[C@H](N)[C@H](O)[C@H](C)O1` [DOXORUBICIN]: the IC50 is 330 nM with KB, 2290 nM in the test on MCF7 (setting [2]) and 110 nM in the test with NCI-H187 (setting [3]).
`Cc1c2ccncc2c(C)c2c1[nH]c1ccccc12` [ELLIPTECINE]: the IC50 with KB amounted to 1250 nM; in the test on NCI-H187 (setting [3]), 1820 nM.
For `CCC(C)CC(C)/C=C(C)/C=C/C(=O)[C@H]1C(=O)O[C@@]2(C)C(=O)C=C3C=C([C@H]4C(=O)C=CC[C@@H]4C)OC=C3[C@@H]12` (some centres not stated) [LONGIROSTRERONE C], the half-maximal inhibitory concentration (IC50) with KB was 230 nM; with MCF7 (mcf7), “Not Active”; in the test with NCI-H187 (nci-h187), “Not Active”; in the test with Plasmodium falciparum (setting [1]) it was 620 nM.
`CCC(C)CC(C)/C=C(C)/C=C/C(=O)C1=C2C3=COC([C@H]4C(=O)C[C@H](O)C[C@@H]4C)=CC3=CC(=O)[C@@]2(C)OC1=O` (some centres not stated) [LONGIROSTRERONE D]: the IC50 was 6380 nM with KB, 38200 nM in the test on MCF7 (setting [2]), 18400 nM in the test on NCI-H187 (setting [3]) and “Not Active” in the test with Plasmodium falciparum.
Regarding `CCC(C)CC(C)/C=C(C)/C=C/C(=O)[C@H]1C(=O)O[C@@]2(C)C(=O)C=C3C=C([C@H]4C(=O)C[C@H](O)C[C@@H]4C)OC=C3[C@@H]12` (some centres not stated) [LONGIROSTRERONEA], the IC50 is 1040 nM in the test on KB, 240 nM in the test on MCF7 (setting [2]), 3080 nM in the test with NCI-H187 (setting [3]) and 630 nM in the test on Plasmodium falciparum (setting [1]).
For `CCC(C)CC(C)/C=C(C)/C=C/C(=O)C[C@H]1C2=COC([C@H]3C(=O)C[C@H](O)C[C@@H]3C)=CC2=CC(=O)[C@]1(C)O` (some centres not stated) [LONGIROSTRERONEB], the IC50 with KB was 1520 nM; with MCF7 (mcf7), “Not Active”; in the test on NCI-H187 (nci-h187), “Not Active”; with Plasmodium falciparum (setting [1]), 3730 nM.
